TRPC6 act: activates the mouse TRPC6 cation channel. B-score at 10 µM. HEK293-TRPC6 membrane potential dye fluorescence; active compounds read high. 310,000 tested, 0.13% active. Q61143. AID 2550;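 active means B-score of the integrated fluorescence ratio above library mean plus 3 SD, and starting fluorescence ratio within library mean plus 5 SD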;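 further: higher score means more depolarization so channel activation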
TRPC6 inhibitor: mouse TRPC6 channel inhibition | HEK293-TRPC6, membrane potential dye, ACh-evoked depolarization; active compounds read low | B-score at 10 µM | 310,000 tested, 1.1% active | AID 2553;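 active means B-score under library mean minus 3 SD, initial fluorescence not abnormally high, positive integrated signal ratio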;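 further: B-score derived from integrated fluorescence ratio over the kinetic read; more negative B-score means stronger inhibition of depolarization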
TRPC4 act: TRPC4 (mouse) channel activation; Q9QUQ5; HEK293 TRPC4beta/mu-opioid, Fluo4 calcium fluorescence; active compounds read high; B-score at 10 µM; 310,000 tested, 0.49% active;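 active means B-score above 5 SD of library B-scores, and initial fluorescence ratio not above library mean plus 5 SD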;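 further: positive B-score marks a calcium rise read as TRPC4 activation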
Target sequence (Q9QUQ5 whole entry, looked up): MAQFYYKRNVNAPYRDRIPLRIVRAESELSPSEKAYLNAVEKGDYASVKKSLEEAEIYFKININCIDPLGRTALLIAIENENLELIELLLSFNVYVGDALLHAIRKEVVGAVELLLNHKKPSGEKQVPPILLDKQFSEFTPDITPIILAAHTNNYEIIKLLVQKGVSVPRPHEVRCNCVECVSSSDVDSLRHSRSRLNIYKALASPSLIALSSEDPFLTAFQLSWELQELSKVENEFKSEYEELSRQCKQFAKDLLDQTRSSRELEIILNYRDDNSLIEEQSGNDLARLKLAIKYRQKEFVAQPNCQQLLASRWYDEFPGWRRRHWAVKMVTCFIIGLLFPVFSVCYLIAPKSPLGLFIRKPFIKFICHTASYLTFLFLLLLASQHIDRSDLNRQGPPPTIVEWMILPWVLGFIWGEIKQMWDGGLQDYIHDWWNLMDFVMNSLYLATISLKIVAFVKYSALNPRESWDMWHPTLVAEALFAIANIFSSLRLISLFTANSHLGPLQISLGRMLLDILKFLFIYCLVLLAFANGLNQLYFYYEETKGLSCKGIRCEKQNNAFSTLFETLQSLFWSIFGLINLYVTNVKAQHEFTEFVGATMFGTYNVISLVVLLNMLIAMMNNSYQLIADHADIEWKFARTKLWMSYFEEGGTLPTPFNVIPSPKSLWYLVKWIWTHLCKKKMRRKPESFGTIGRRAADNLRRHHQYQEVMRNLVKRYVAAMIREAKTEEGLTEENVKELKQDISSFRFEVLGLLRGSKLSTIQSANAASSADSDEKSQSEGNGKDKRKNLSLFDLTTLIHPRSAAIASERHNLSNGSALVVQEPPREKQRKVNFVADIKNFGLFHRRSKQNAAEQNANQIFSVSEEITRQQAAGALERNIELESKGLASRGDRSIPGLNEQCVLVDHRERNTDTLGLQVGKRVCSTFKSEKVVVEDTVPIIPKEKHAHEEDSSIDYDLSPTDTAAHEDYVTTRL
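Assay system: HEK293 stable line with TRPC4beta plus mu-opioid receptor. Times: dye 45 min RT, read 110 s. Measured by: kinetic Fluo4 calcium fluorescence. Measure: B score of integrated ratio. Controls: assay buffer as low control, maximal DAMGO as high control.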
TRPC4 PAM: allosterically enhances the mouse TRPC4 cation channel; Q9QUQ5; B-score at 10 µM; AID 2227; 310,000 tested, 0.42% active; HEK293 TRPC4beta/mu-opioid, DAMGO EC20, Fluo-4 Ca2+ flux; active compounds read high;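 active means B-score of calcium response area above 5 SD of library B-scores, with initial fluorescence ratio within 5 SD of library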;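 further: B-score of integrated fluorescence ratio over time as area under calcium response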
TRPC4 block: blocks the mouse TRPC4 cation channel | HEK293 TRPC4beta/mu-opioid, DAMGO-evoked Fluo4 calcium flux; active compounds read low | B-score at 10 µM | 300,000 tested, 0.39% active | AID 2247;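 active means B-score over 3 SD under the library average, no early fluorescence shift, positive overall ratio signal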
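Assay system: HEK293 cells with stable TRPC4beta plus mu-opioid receptor expression. Dosing: single dose. Measured by: Fluo4 Ca2+ flux fluorescence. Also added: DAMGO in two steps, submaximal then maximal. Read-out: B score from integrated Fluo4 fluorescence ratio.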
TRPC4 sel inh 2: mouse TRPC4 off-target activity of TRPC6 inhibitors, second screen | shares compounds with TRPC6 inhibitor | HEK293 TRPC4/MOR, membrane potential dye fluorescence; channel activated by saturating DAMGO dose | inhibition, % at 10 µM | 920 tested, 42% active | AID 2776;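 active means compounds whose fluorescence signal differed from control wells by over 3 SD, either direction, in both duplicate plates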
TRPC4 spec: selectivity of TRPC6 inhibitors: effect on mouse TRPC4 | shares compounds with TRPC6 inhibitor | activity change, negative = inhibition, % at 10 µM | HEK293 TRPC4/mu-opioid, membrane potential fluorescence | 920 tested, 61% active;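 active means rise or fall in signal beyond 3 SD of buffer-only wells in both replicate plates, either sign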;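 further: integrated kinetic ratio of fluorescence range over baseline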
HEK293 MPD ctr 2-1: second counter-screen for TRPC6 inhibitors: parental HEK293 cells; shares compounds with TRPC6 inhibitor; parental HEK293 membrane potential dye fluorescence; maximal acetylcholine challenge after compound addition; signal change vs control, % at 10 µM; 920 tested, 31% active;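 active means membrane potential signal moving either way by over 3 SD of the maximum-effect control, in both duplicate plates, meaning non-specific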
HEK293 MPD ctr-1: counter-screen for TRPC6 inhibitors: effect in parental HEK293 cells | shares compounds with TRPC6 inhibitor | parental HEK293 membrane potential dye fluorescence | membrane potential signal change, % at 10 µM | 920 tested, 60% active | AID 2780;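 active means membrane potential signal shifting up or down by more than 3 SD of buffer-only wells, on both duplicate plates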
HEK293 MPD ctr-2: checks TRPC6 modulator effects in parental HEK293 cells | shares compounds with TRPC6 inhibitor | membrane potential dye fluorescence | membrane potential signal change, % at 10 µM | 2,400 tested, 51% active;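 active means membrane potential signal moves up or down beyond 5 SD from buffer-only wells, on both duplicate plates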
HEK293 MPD ctr 2-2: second check of TRPC6 modulator effects in parental HEK293 cells; shares compounds with TRPC6 inhibitor; membrane potential dye fluorescence; after compound, maximal acetylcholine stimulation; inhibition, % at 10 µM; 2,400 tested, 14% active; AID 488926;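 active means membrane potential signal drops by more than 5 SD from the mean control signal, in both duplicate plates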;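 further: plate controls were acetylcholine ECmax control wells for no effect and buffer only wells for full effect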
TRPC4 ctr mod: selectivity of TRPC6 modulators against mouse TRPC4; shares compounds with TRPC6 inhibitor; HEK293 TRPC4/mu-opioid, membrane potential fluorescence; percent change from control (negative = decrease, positive = increase), % at 10 µM; 2,400 tested, 69% active;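 active means membrane potential signal moved up or down beyond 5 SD of buffer control wells, in both duplicate plates, actives on both sides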;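 further: plate controls were assay buffer wells for no effect and DAMGO maximal-effect wells for full effect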
TRPC4/MOR inh 2: second selectivity test of TRPC6 modulators against mouse TRPC4; 2,400 tested, 55% active; inhibition, % at 10 µM; HEK293 TRPC4/mu-opioid, membrane potential dye fluorescence; stimulated with maximal-effect DAMGO; shares compounds with TRPC6 inhibitor;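 active means drop in membrane potential signal beyond 5 SD of the control wells in both duplicate plates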;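 further: TRPC4 counter screen for TRPC6 hits run under conditions tuned for TRPC6 not TRPC4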
TRPC6 inh conf: confirmation of mouse TRPC6 inhibitors; shares compounds with TRPC6 inhibitor; inhibition, % at 10 µM; 3,300 tested, 43% active; HEK293-TRPC6, membrane potential dye, ACh-evoked depolarization;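 active means fluorescence ratio falls more than 5 SD below the full-stimulation control mean, in both duplicate runs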;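 further: integrated fluorescence ratio of peak minus minimum over baseline after agonist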
TRPC6 act confirm: confirmation of mouse TRPC6 activators; 2,800 tested, 11% active; activation, % at 10 µM; HEK293-TRPC6 membrane potential dye fluorescence, FDSS; shares compounds with TRPC6 inhibitor; AID 488961;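 active means ratio signal rise beyond 5 SD above unstimulated control wells' mean, seen in both duplicate runs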;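 further: plate controls were buffer EC0 wells for no effect and acetylcholine ECmax response for full effect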
* marks the source's active call; other numbers are inactive results. An excerpt weighted towards active compounds, which were near 2.3% of everything screened.

Results for CCN(CC)S(=O)(=O)c1ccc(NN=C2CCN(C)CC2)c([N+](=O)[O-])c1 ?
TRPC6 act: inactive; TRPC6 inhibitor: -7.2*; TRPC4 act: inactive; TRPC4 PAM: inactive; TRPC4 block: inactive; HEK293 MPD ctr-2: -83%*; HEK293 MPD ctr 2-2: inactive; TRPC4 ctr mod: -20%*; TRPC4/MOR inh 2: 39%*; TRPC6 inh conf: inactive; TRPC6 act confirm: inactive

What do the screens show for `Cc1ccc2nc3c(cc(C(=O)NC4CCCC4)c(=N)n3C3CCCCC3)c(=O)n2c1`?
TRPC6 act: inactive; TRPC6 inhibitor: -6.4*; TRPC4 act: inactive; TRPC4 PAM: inactive; TRPC4 block: inactive; HEK293 MPD ctr-2: -186%*; HEK293 MPD ctr 2-2: inactive; TRPC4 ctr mod: -32%*; TRPC4/MOR inh 2: 43%*; TRPC6 inh conf: 58%*; TRPC6 act confirm: inactive

How did COc1ccc(C(=O)COC(=O)CN2C(=O)C3C4CCC(C4)C3C2=O)cc1 (stereo unspecified) do in these assays?
TRPC6 act: inactive; TRPC6 inhibitor: inactive; TRPC4 act: inactive; TRPC4 PAM: inactive; TRPC4 block: inactive

Results for c1ccc(-n2ncc3c(N4CCC5(CC4)OCCO5)ncnc32)cc1 ?
TRPC6 act: inactive; TRPC6 inhibitor: -7.7*; TRPC4 act: inactive; TRPC4 PAM: inactive; TRPC4 block: inactive; TRPC4 sel inh 2: inactive; TRPC4 spec: inactive; HEK293 MPD ctr 2-1: 220%*; HEK293 MPD ctr-1: inactive; TRPC6 inh conf: inactive; TRPC6 act confirm: inactive

Results for O=C(N/C(=C/c1ccc([N+](=O)[O-])cc1)C(=O)N1CCOCC1)c1ccco1 ?
TRPC6 act: inactive; TRPC6 inhibitor: inactive; TRPC4 act: inactive; TRPC4 PAM: inactive; TRPC4 block: inactive

Results for CN(C(=O)Cn1c(=O)oc2cc(S(=O)(=O)N3CCCC3)ccc21)C1CCCCC1 ?
TRPC6 act: inactive; TRPC6 inhibitor: inactive; TRPC4 act: inactive; TRPC4 PAM: inactive; TRPC4 block: inactive

Results for CCOC(=O)C1(CCCc2ccccc2)CCN(S(=O)(=O)N(C)C)CC1 ?
TRPC6 act: inactive; TRPC6 inhibitor: inactive; TRPC4 act: inactive; TRPC4 PAM: inactive; TRPC4 block: inactive
